We go through 15 compounds from ChEMBL document CHEMBL1122185, “Tricyclics with analgesic and antidepressant activity. 2. [[(Alkylamino)ethyl]thio]dibenzo[b,f]thiepins and 10,11-dihydro derivatives” (1982).

Common to all, as to format: functional
Assay [1] has as its system Mus musculus. Nature of the assay: Antidepressant activity was determined to prevent tetrabenazine-induced ptosis(TBZ) after oral administration in mice. Put shortly:
(§1)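 Mouse model measuring prevention of tetrabenazine-induced ptosis, with dosing orally or intraperitoneally. The vehicle was distilled water with a few drops of Tween 80. ED50 values were calculated by linear-regression analysis, with 95% confidence limits in parentheses.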

Assay [2] relates to Mus musculus. Nature of the assay: Analgesic activity was determined for delay in response to noxious heat stimuli after subcutaneous administration in mice, in tail flick assay. As to conditions: for ED50: sc. Put shortly: (§2)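 D'Amour-Smith tail-flick method in mice: delay in response to a noxious heat stimulus. Compounds were given in a vehicle of distilled water with a few drops of Tween 80. ED50 was calculated by linear-regression analysis with 95% confidence limits.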

Assay [3] concerns Mus musculus. Nature of the assay: Analgesic activity was determined for inhibition of phenyl-p-quinone-induced writhing (PQW) after subcutaneous administration in mice. As to conditions: for ED50: sc. Put shortly:
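Mice were given phenyl-p-quinone to induce writhing, and inhibition of writhing was scored after subcutaneous dosing. The vehicle was distilled water with a few drops of Tween 80. ED50 was obtained by linear regression with 95% confidence limits.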

Assay [4] concerns Rattus norvegicus. Nature of the assay: Antidepressant activity was determined for potentiation of head twitching induced by 5-hydroxytryptophan-(5-HTP) after intraperitoneal administration in pargyline-pretreated rats. As to conditions: ip. In outline:
(§3)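 In pargyline-pretreated rats, potentiation of 5-hydroxytryptophan-induced head twitching (stereotypy) was measured after intraperitoneal dosing. The vehicle was distilled water plus a few drops of Tween 80. ED50 was derived by linear regression with 95% confidence limits.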

The test system of assay [5] is Rattus norvegicus. The assay can be described thus: Antidepressant activity was determined for potentiation of head twitching induced by 5-hydroxytryptophan-(5-HTP) after intraperitoneal administration in pargyline-pretreated rats,. Conditions: ip. In outline: as §3
The subject of assay [6] is Mus musculus. Nature of the assay: Antidepressant activity was determined to prevent tetrabenazine-induced ptosis(TBZ) after oral administration in mice.(value in parentheses indicates 95% confidence limits). Put shortly: as §1
In assay [7] the test system is Mus musculus. Nature of the assay: Analgesic activity was determined for delay in response to noxious heat stimuli after intraperitoneal administration in mice, in tail flick assay. Put shortly:
as §2

The subject of assay [8] is Mus musculus. The assay can be described thus: Antidepressant activity was determined to prevent tetrabenazine-induced ptosis(TBZ) after intraperitoneal administration in mice. As to conditions: ip. In outline: as §1
The mark [9] stands for this setting: Mus musculus, po, read-out: ED50.

SMILES strings stand for the structures. “And” between values parts separate entries of the source, which are not always exact repeats. Identical values can stand only once.

On to `CNCCSC1=Cc2ccccc2Sc2ccc(O)cc21`, for which the ED50 in assay [1] (setting [9]) is 2 mg/kg; in assay [2] it was > 25 mg/kg; in assay [3], > 10 mg/kg; in assay [4], > 10 mg/kg.

`CNCCSC1=Cc2ccccc2Sc2ccc(F)cc21`: the 50% effective dose (ED50) in assay [1] (setting [9]) is 5.2 mg/kg; in assay [3] it was 8.9 mg/kg; in assay [4] it was > 10 mg/kg. The compound further yielded an Inhibition in assay [2] of 50%.

As for `CN(C)CCSC1Cc2ccccc2Sc2ccc(F)cc21` (stereo unspecified), the median effective dose (ED50) in assay [1] is 0.91 mg/kg; in assay [1] (setting [9]) it was 1.2 mg/kg; in assay [2], > 25 mg/kg; in assay [3] it was 9 mg/kg; in assay [5] it was > 10 mg/kg.

Take `CN(C)CCSC1Cc2ccccc2Sc2ccccc21` (stereo unspecified): the Inhibition in assay [1] and in assay [2] was 60% each time. For the same compound, the 50% effective dose (ED50) is 3.3 mg/kg in assay [3] and > 10 mg/kg in assay [4].

`CNCCSC1Cc2ccccc2Sc2ccccc21` (stereo unspecified): the ED50 was 8 mg/kg in assay [1] (setting [9]), 4.2 mg/kg in assay [3] and > 10 mg/kg in assay [4]. This compound also showed an Inhibition in assay [2] of 60%.

Consider `CNCCSC1=Cc2ccccc2Sc2ccccc21`, for which the values for the ED50 in assay [6], in assay [2] and in assay [4] were 23.9 mg/kg, > 25 mg/kg and > 10 mg/kg, respectively.

In the case of `CN(C)CCSC1=Cc2ccccc2Sc2ccc(F)cc21`, the ED50 is 3.6 mg/kg in assay [6], > 25 mg/kg in assay [2], > 10 mg/kg in assay [3] and > 10 mg/kg in assay [4].

Regarding `CC(C)=CCN1CC[C@]2(C)c3cc(O)ccc3C[C@H]1[C@H]2C` [(+)-PENTAZOCINE], the values for the ED50 in assay [2] and in assay [3] were 14.6 mg/kg and 2.4 mg/kg, respectively.

For `CNCCSC1Cc2ccccc2Sc2ccc(Cl)cc21` (stereo unspecified), the 50% effective dose (ED50) in assay [7] (ip) was 63.6 mg/kg; in assay [3] it was 4.4 mg/kg; in assay [4] it was 50 mg/kg.

Turning to `CN(C)CCCN1c2ccccc2CCc2ccccc21` [IMIPRAMINE], the 50% effective dose (ED50) in assay [1] is 2.8 mg/kg and 1.3 mg/kg; in assay [2], > 25 mg/kg; in assay [3] it was 10.7 mg/kg; in assay [4], > 10 mg/kg.

For `CN(C)CCSC1=Cc2ccccc2Sc2ccc(Cl)cc21`, the ED50 in assay [1] (setting [9]) was 3.7 mg/kg; in assay [2] it was > 25 mg/kg; in assay [3], 14.6 mg/kg; in assay [4], > 10 mg/kg.

Consider `CN(C)CCSC1=Cc2ccccc2Sc2ccccc21`, for which the median effective dose (ED50) is > 20 mg/kg in assay [1] (setting [9]), > 25 mg/kg in assay [2] and > 10 mg/kg in assay [4]. The Inhibition in assay [3] amounted to 64%.

`CNCCSC1Cc2ccccc2Sc2ccc(F)cc21` (stereo unspecified): the ED50 in assay [8] came to 0.28 mg/kg; in assay [1] (setting [9]), 1.5 mg/kg; in assay [3], 2.9 mg/kg; in assay [4] it was 8.1 mg/kg. In assay [7], this compound returned an Inhibition of 60%.

On to `CNCCSC1=Cc2ccccc2Sc2ccc(Cl)cc21`, for which the median effective dose (ED50) is > 25 mg/kg in assay [2], 12.5 mg/kg in assay [3] and > 10 mg/kg in assay [4].

Turning to `CN(C)CCSC1Cc2ccccc2Sc2ccc(Cl)cc21` (stereo unspecified), the results for the ED50 in assay [2], in assay [3] and in assay [4] were > 25 mg/kg, > 10 mg/kg and > 10 mg/kg, respectively.
